Laboratory results: ChEMBL document CHEMBL3259568 (Bioorg Med Chem, 2014)

Key:
Rattus norvegicus [1] = assay: Ulcerogenic activity in albino rat stress model assessed as ulcer index at 10 mg/kg, po after 7 hrs; type: toxicity, organism-based; parameters: dose 10 mg/kg, route oral; conditions: in vivo
Outline: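 Albino rats of either sex (170–250 g), six per group, starved 48 h with water, dosed orally 10 mg/kg in sodium CMC; killed 7 h later. Stomach opened along greater curvature and everted; lesions counted in five size classes (pinpoint to >4 mm) to give ulcer index, reported as min–max range.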

Mus musculus [2] = assay: Acute toxicity in albino mouse assessed as mortality at 2000 mg/kg, po measured continuously for 3 hrs followed by every 30 mins for next 3 hrs up to 24 hrs; type: organism-based; parameters: dose 2000 mg/kg, route oral; conditions: in vivo
Outline: (§1)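 OECD guideline test. Albino mice of either sex, 20–25 g, six per group, fasted 24 h with water ad libitum. Compounds suspended in 0.5% aqueous sodium CMC and given orally in increasing doses of 10, 20, 100, 200, 1000 and 2000 mg/kg b.w. Animals watched continuously for 3 h for general behavioural, neurological and autonomic profiles, then every 30 min for 3 h, then up to 24 h or until death.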

Rattus norvegicus [3] = assay: Antipyretic activity in albino rat assessed as yeast-induced pyrexia at 10 mg/kg, po measured at 2 hrs by telethermometer (reference value: 38.20 degC); type: functional
Outline: (§2)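 Male albino rats (170–230 g) given s.c. 2.5 ml 20% aqueous baker's yeast; rectal temperature by telethermometer before and at 18 h (taken as 0 h). Rats with 1–2 °C rise, six per group, dosed orally 30 min later (control 1 ml 0.5% sodium CMC). Temperature recorded hourly to 5 h; temperature index = sum of mean changes from 0 h.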

Mus musculus [4] = assay: Acute toxicity in albino mouse assessed as effect on general behavioral profile at 2000 mg/kg, po measured for 3 hrs; type: organism-based; parameters: dose 2000 mg/kg, route oral; conditions: in vivo; outline: as §1
Rattus norvegicus [5] = assay: Acute antiinflammatory activity in albino rat assessed as inhibition of carrageenan-induced paw edema at 10 mg/kg, po administered 1 hr followed by carrageenan challenge measured at 2 hrs by plethysmometric analysis relative to control; type: functional
Outline: (§3)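 Male albino rats (170–220 g), fasted ≥12 h with water, six per group. Oral dosing in 0.5% sodium CMC (control 1 ml vehicle), then 1 h later subplantar 0.05 ml of 1% carrageenan into left hind footpad. […] Mean ± SEM, ANOVA/Dunnett.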

Rattus norvegicus [6] = assay: Antipyretic activity in albino rat assessed as yeast-induced pyrexia at 10 mg/kg, po measured at 5 hrs by telethermometer (reference value: 37.89 degC); type: functional; outline: as §2
[7] = molecular target: T1, Prostaglandin G/H synthase 1 (Ovis aries) (UniProt P05979); assay: Inhibition of ovine COX1 peroxidase activity assessed as reduction of PGG2 to PGH2 by measuring oxidized TMPD level at 10 ug/ml by colorimetric assay relative to control
T1 sequence (whole entry): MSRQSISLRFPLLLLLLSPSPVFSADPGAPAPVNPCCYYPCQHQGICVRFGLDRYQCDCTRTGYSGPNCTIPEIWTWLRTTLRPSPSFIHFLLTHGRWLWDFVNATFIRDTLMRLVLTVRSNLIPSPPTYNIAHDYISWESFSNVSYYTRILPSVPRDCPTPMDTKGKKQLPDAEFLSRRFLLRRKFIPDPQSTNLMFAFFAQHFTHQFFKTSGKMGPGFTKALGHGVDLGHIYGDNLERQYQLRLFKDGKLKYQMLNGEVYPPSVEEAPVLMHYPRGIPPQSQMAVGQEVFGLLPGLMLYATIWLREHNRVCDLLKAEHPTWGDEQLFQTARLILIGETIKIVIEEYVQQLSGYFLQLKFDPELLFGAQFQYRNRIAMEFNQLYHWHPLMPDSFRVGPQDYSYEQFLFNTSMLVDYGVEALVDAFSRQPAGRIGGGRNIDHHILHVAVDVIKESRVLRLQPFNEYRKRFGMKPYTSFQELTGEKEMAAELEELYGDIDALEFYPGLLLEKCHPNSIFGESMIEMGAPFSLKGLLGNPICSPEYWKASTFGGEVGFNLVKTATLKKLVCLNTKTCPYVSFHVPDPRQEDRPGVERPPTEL

[8] = molecular target: T2, Prostaglandin G/H synthase 1 (Ovis aries, UniProt P05979); assay: Inhibition of ovine COX1 peroxidase activity assessed as reduction of PGG2 to PGH2 by measuring oxidized TMPD level by colorimetric assay
T2 sequence (P05979 whole entry): T1 sequence (whole entry)

Rattus norvegicus [9] = assay: Antipyretic activity in albino rat assessed as decrease in yeast-induced pyrexia by measuring temperature index at 10 mg/kg, po measured over 5 hrs by telethermometer (reference value: 1.04 degC); type: functional; outline: as §2
Mus musculus [10] = assay: Analgesic activity in albino mouse assessed as protection against glacial acetic acid-induced writhing at 10 mg/kg, po administered 0.5 hrs followed by glacial acetic acid challenge measured for 15 mins relative to control; type: functional
Outline: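 Mice (20–25 g) pre-screened 24 h earlier with i.p. 10 ml/kg 0.6% glacial acetic acid; only responders used. Oral dosing as suspension in 0.5% sodium CMC 30 min before acetic acid challenge. Writhing episodes counted for 15 min; group means versus vehicle control; ANOVA with Dunnett test.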

Rattus norvegicus [11] = assay: Antipyretic activity in albino rat assessed as yeast-induced pyrexia at 10 mg/kg, po measured at 3 hrs by telethermometer (reference value: 38.11 degC); type: functional; outline: as §2
Rattus norvegicus [12] = assay: Antipyretic activity in albino rat assessed as yeast-induced pyrexia at 10 mg/kg, po measured at 1 hr by telethermometer (reference value: 38.26 degC); type: functional; outline: as §2
Mus musculus [13] = assay: Acute toxicity in albino mouse assessed as effect on autonomic profile at 2000 mg/kg, po measured for 3 hrs; type: organism-based; parameters: dose 2000 mg/kg, route oral; conditions: in vivo; outline: as §1
Rattus norvegicus [14] = assay: Antipyretic activity in albino rat assessed as yeast-induced pyrexia at 10 mg/kg, po measured at 4 hrs by telethermometer (reference value: 38 degC); type: functional; outline: as §2
Mus musculus [15] = assay: Acute toxicity in albino mouse assessed as effect on neurological profile at 2000 mg/kg, po measured for 3 hrs; type: organism-based; parameters: dose 2000 mg/kg, route oral; conditions: in vivo; outline: as §1
Rattus norvegicus [16] = assay: Acute antiinflammatory activity in albino rat assessed as inhibition of carrageenan-induced paw edema at 10 mg/kg, po administered 1 hr followed by carrageenan challenge measured at 4 hrs by plethysmometric analysis relative to control; type: functional; outline: as §3

## CC(=O)Oc1ccccc1C(=O)O [ASPIRIN]
Rattus norvegicus [1]
  UI: 4.7

## S=c1oc(Cc2ccccc2Nc2c(Cl)cccc2Cl)nn1CNc1ccccc1Cl
Mus musculus [2]
  Activity: Non-toxic
Rattus norvegicus [3]
  T: 37.77 °C
Mus musculus [4]
  Activity: Non-toxic
Rattus norvegicus [5]
  inhibition in vivo at 10 mg/kg: 59.4%
Rattus norvegicus [1]
  UI: 3.2
Rattus norvegicus [6]
  T: 37.11 °C
[7]
  inhibition: 27.8%
[8]
  IC50: > 50 µM
Rattus norvegicus [9]
  T: 3.06 °C
Mus musculus [10]
  Activity: 77.6%
Rattus norvegicus [11]
  T: 37.36 °C
Rattus norvegicus [12]
  T: 37.74 °C
Mus musculus [13]
  Activity: Non-toxic
Rattus norvegicus [14]
  T: 37.06 °C
Mus musculus [15]
  Activity: Non-toxic
Rattus norvegicus [16]
  inhibition in vivo at 10 mg/kg: 61.3%

## S=c1oc(Cc2ccccc2Nc2c(Cl)cccc2Cl)nn1CNc1cccc(Cl)c1
Mus musculus [2]
  Activity: Non-toxic
Rattus norvegicus [3]
  T: 38.6 °C
Mus musculus [4]
  Activity: Non-toxic
Rattus norvegicus [5]
  inhibition in vivo at 10 mg/kg: 71.8%
Rattus norvegicus [1]
  UI: 2.1
Rattus norvegicus [6]
  T: 37.2 °C
[7]
  inhibition: 25%
[8]
  IC50: > 50 µM
Rattus norvegicus [9]
  T: 5.4 °C
Mus musculus [10]
  Activity: 82.2%
Rattus norvegicus [11]
  T: 38.1 °C
Rattus norvegicus [12]
  T: 38.9 °C
Mus musculus [13]
  Activity: Non-toxic
Rattus norvegicus [14]
  T: 37.8 °C
Mus musculus [15]
  Activity: Non-toxic
Rattus norvegicus [16]
  inhibition in vivo at 10 mg/kg: 74.4%

## S=c1oc(Cc2ccccc2Nc2c(Cl)cccc2Cl)nn1CN1CCNCC1
Mus musculus [2]
  Activity: Non-toxic
Mus musculus [4]
  Activity: Non-toxic
Rattus norvegicus [5]
  inhibition in vivo at 10 mg/kg: 51.4%
[7]
  inhibition: 43.2%
[8]
  IC50: > 50 µM
Mus musculus [10]
  Activity: 75.9%
Mus musculus [13]
  Activity: Non-toxic
Mus musculus [15]
  Activity: Non-toxic
Rattus norvegicus [16]
  inhibition in vivo at 10 mg/kg: 56.5%

## CC(C(=O)O)c1ccc(-c2ccccc2)c(F)c1 (stereo not drawn) [FLURBIPROFEN]
Rattus norvegicus [1]
  UI: 5.9

## S=c1oc(Cc2ccccc2Nc2c(Cl)cccc2Cl)nn1CN1CCCCC1
Mus musculus [2]
  Activity: Non-toxic
Mus musculus [4]
  Activity: Non-toxic
Rattus norvegicus [5]
  inhibition in vivo at 10 mg/kg: 48.3%
[7]
  inhibition: 30.9%
[8]
  IC50: > 50 µM
Mus musculus [10]
  Activity: 74.1%
Mus musculus [13]
  Activity: Non-toxic
Mus musculus [15]
  Activity: Non-toxic
Rattus norvegicus [16]
  inhibition in vivo at 10 mg/kg: 45.9%

## S=c1oc(Cc2ccccc2Nc2c(Cl)cccc2Cl)nn1CNC1CCCCC1
Mus musculus [2]
  Activity: Non-toxic
Rattus norvegicus [3]
  T: 37.69 °C
Mus musculus [4]
  Activity: Non-toxic
Rattus norvegicus [5]
  inhibition in vivo at 10 mg/kg: 65.9%
Rattus norvegicus [1]
  UI: 3.6
Rattus norvegicus [6]
  T: 36.78 °C
[7]
  inhibition: 19.6%
[8]
  IC50: > 50 µM
Rattus norvegicus [9]
  T: 4.38 °C
Mus musculus [10]
  Activity: 77.6%
Rattus norvegicus [11]
  T: 37.03 °C
Rattus norvegicus [12]
  T: 37.98 °C
Mus musculus [13]
  Activity: Non-toxic
Rattus norvegicus [14]
  T: 37.79 °C
Mus musculus [15]
  Activity: Non-toxic
Rattus norvegicus [16]
  inhibition in vivo at 10 mg/kg: 67.5%

## CC1CCN(Cn2nc(Cc3ccccc3Nc3c(Cl)cccc3Cl)oc2=S)CC1
Mus musculus [2]
  Activity: Non-toxic
Mus musculus [4]
  Activity: Non-toxic
Rattus norvegicus [5]
  inhibition in vivo at 10 mg/kg: 36.9%
Mus musculus [13]
  Activity: Non-toxic
Mus musculus [15]
  Activity: Non-toxic
Rattus norvegicus [16]
  inhibition in vivo at 10 mg/kg: 33.8%

## CN1CCN(Cn2nc(Cc3ccccc3Nc3c(Cl)cccc3Cl)oc2=S)CC1
Mus musculus [2]
  Activity: Non-toxic
Rattus norvegicus [3]
  T: 37.94 °C
Mus musculus [4]
  Activity: Non-toxic
Rattus norvegicus [5]
  inhibition in vivo at 10 mg/kg: 65.1%
Rattus norvegicus [1]
  UI: 2.3
Rattus norvegicus [6]
  T: 37.2 °C
[7]
  inhibition: 35.2%
[8]
  IC50: > 50 µM
Rattus norvegicus [9]
  T: 2.81 °C
Mus musculus [10]
  Activity: 77.6%
Rattus norvegicus [11]
  T: 37.8 °C
Rattus norvegicus [12]
  T: 37.72 °C
Mus musculus [13]
  Activity: Non-toxic
Rattus norvegicus [14]
  T: 37.44 °C
Mus musculus [15]
  Activity: Non-toxic
Rattus norvegicus [16]
  inhibition in vivo at 10 mg/kg: 64.5%

## CCN1CCN(Cn2nc(Cc3ccccc3Nc3c(Cl)cccc3Cl)oc2=S)CC1
Mus musculus [2]
  Activity: Non-toxic
Rattus norvegicus [3]
  T: 38.3 °C
Mus musculus [4]
  Activity: Non-toxic
Rattus norvegicus [5]
  inhibition in vivo at 10 mg/kg: 63.1%
Rattus norvegicus [1]
  UI: 1.9
Rattus norvegicus [6]
  T: 37.1 °C
[7]
  inhibition: 28.4%
[8]
  IC50: > 50 µM
Rattus norvegicus [9]
  T: 6.6 °C
Mus musculus [10]
  Activity: 81%
Rattus norvegicus [11]
  T: 37.9 °C
Rattus norvegicus [12]
  T: 39.2 °C
Mus musculus [13]
  Activity: Non-toxic
Rattus norvegicus [14]
  T: 37.7 °C
Mus musculus [15]
  Activity: Non-toxic
Rattus norvegicus [16]
  inhibition in vivo at 10 mg/kg: 68.9%

## CN(Cn1nc(Cc2ccccc2Nc2c(Cl)cccc2Cl)oc1=S)c1ccccc1
Mus musculus [2]
  Activity: Non-toxic
Mus musculus [4]
  Activity: Non-toxic
Rattus norvegicus [5]
  inhibition in vivo at 10 mg/kg: 41.8%
Mus musculus [13]
  Activity: Non-toxic
Mus musculus [15]
  Activity: Non-toxic
Rattus norvegicus [16]
  inhibition in vivo at 10 mg/kg: 41%

## CC1CCCCN1Cn1nc(Cc2ccccc2Nc2c(Cl)cccc2Cl)oc1=S (stereo not drawn)
Mus musculus [2]
  Activity: Non-toxic
Mus musculus [4]
  Activity: Non-toxic
Rattus norvegicus [5]
  inhibition in vivo at 10 mg/kg: 39.4%
Mus musculus [13]
  Activity: Non-toxic
Mus musculus [15]
  Activity: Non-toxic
Rattus norvegicus [16]
  inhibition in vivo at 10 mg/kg: 36.6%
